Measured values from ChEMBL document CHEMBL3286310, “Synthesis and biological evaluation of novel N-aryl maleimide derivatives clubbed with α-hydroxyphosphonates” (2014).
≈ marks a conversion by molar mass, not a printed value.

What was measured:
Assay type in all cases: functional
[1] = system: Bacillus subtilis; assay: Antimicrobial activity against Bacillus subtilis NCIM 2250 at 100 ug/disc after 24 hrs by agar cup plate method; conditions: NCIM 2250, 24 h, read-out: DIZ
In short: (§1)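 Agar cup plate diffusion with bacterial inocula reseeded in Mueller-Hinton broth for 24 h at 37 °C. Compounds diluted in DMF, with DMF alone as control and streptomycin as standard. Inhibition-zone diameter read by caliper, each zone measured three times and averaged.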

[2] = system: Escherichia coli; assay: Antimicrobial activity against Escherichia coli ATCC 25922 at 100 ug/disc after 24 hrs by agar cup plate method; conditions: ATCC 25922, 24 h, read-out: DIZ; in short: as §1
[3] = system: Candida tropicalis; assay: Antimicrobial activity against Candida tropicalis MTCC 184 at 100 ug/disc after 48 hrs by agar cup plate method; conditions: MTCC 184, 48 h, read-out: DIZ
In short: (§2)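 Agar cup plate diffusion with fungal inocula reseeded in Czapek Dox broth for 48 h at 25 °C. Compounds diluted in DMF, with DMF alone as control and griseofulvin as standard. Inhibition-zone diameter read by caliper, each zone measured three times and averaged.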

[4] = system: Aspergillus clavatus; assay: Antimicrobial activity against Aspergillus clavatus MTCC 1323 at 100 ug/disc after 48 hrs by agar cup plate method; conditions: MTCC 1323, 48 h, read-out: DIZ; in short: as §2
[5] = system: Bacillus subtilis; assay: Antimicrobial activity against Bacillus subtilis NCIM 2250 after 24 hrs by NCCLS M7-A5 method; conditions: NCIM 2250, 24 h
In short: (§3)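 MIC by agar dilution on Mueller-Hinton agar plates, following NCCLS M7-A5. MIC was taken as the lowest concentration with no visible growth after 24 h incubation at 37 °C.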

[6] = system: Escherichia coli; assay: Antimicrobial activity against Escherichia coli ATCC 25922 after 24 hrs by NCCLS M7-A5 method; conditions: ATCC 25922, 24 h; in short: as §3
[7] = system: Candida tropicalis; assay: Antimicrobial activity against Candida tropicalis MTCC 184 after 24 hrs by NCCLS M7-A5 method; conditions: MTCC 184, 24 h; in short: as §3
[8] = system: Aspergillus clavatus; assay: Antimicrobial activity against Aspergillus clavatus MTCC 1323 after 24 hrs by NCCLS M7-A5 method; conditions: MTCC 1323, 24 h; in short: as §3
[9] = system: Candida albicans; assay: Antimicrobial activity against Candida albicans MTCC 277 at 100 ug/disc after 48 hrs by agar cup plate method; conditions: MTCC 277, 48 h, read-out: DIZ; in short: as §2
[10] = system: Aspergillus niger; assay: Antimicrobial activity against Aspergillus niger MCIM 545 at 100 ug/disc after 48 hrs by agar cup plate method; conditions: MCIM 545, 48 h, read-out: DIZ; in short: as §2
[11] = system: Candida albicans; assay: Antimicrobial activity against Candida albicans MTCC 277 after 24 hrs by NCCLS M7-A5 method; conditions: MTCC 277, 24 h; in short: as §3
[12] = system: Aspergillus niger; assay: Antimicrobial activity against Aspergillus niger MCIM 545 after 24 hrs by NCCLS M7-A5 method; conditions: MCIM 545, 24 h; in short: as §3

`CCOP(=O)(OCC)C(O)C1=C(N(C)C)C(=O)N(c2ccccc2)C1=O` (stereo unspecified) was tested, and the zone of inhibition at 100 µg/disc [1] was 13.4 mm, the zone of inhibition at 100 µg/disc [2] was 13.2 mm and the zone of inhibition at 100 µg/disc [3] was 16.1 mm. The zone of inhibition at 100 µg/disc [4] was 16.3 mm, the MIC [5] was 25 µg/mL (≈ 65.4 µM) and the MIC [6] was 20 µg/mL (≈ 52.3 µM). For the same compound, the MIC [7] was 20 µg/mL (≈ 52.3 µM) and the MIC [8] was 20 µg/mL (≈ 52.3 µM).
`CCOP(=O)(OCC)C(O)C1=C(N(C)C)C(=O)N(c2ccc(Br)cc2)C1=O` (stereo unspecified) was tested, and the zone of inhibition at 100 µg/disc [1] was 15.1 mm, the zone of inhibition at 100 µg/disc [2] was 13.1 mm and the zone of inhibition at 100 µg/disc [9] was 13.8 mm. It also gave a zone of inhibition at 100 µg/disc [3] of 16.8 mm, a zone of inhibition at 100 µg/disc [10] of 15.5 mm and a zone of inhibition at 100 µg/disc [4] of 16.4 mm. For the same compound, the MIC [5] was 20 µg/mL (≈ 43.4 µM), the MIC [6] was 25 µg/mL (≈ 54.2 µM) and the MIC [11] was 25 µg/mL (≈ 54.2 µM). It also gave an MIC [7] of 15 µg/mL (≈ 32.5 µM), an MIC [12] of 20 µg/mL (≈ 43.4 µM) and an MIC [8] of 20 µg/mL (≈ 43.4 µM).
Work on `CCOP(=O)(OCC)C(O)C1=C(N(C)C)C(=O)N(c2ccc(F)cc2)C1=O` (stereo unspecified) yielded a zone of inhibition at 100 µg/disc [1] of 15.6 mm, a zone of inhibition at 100 µg/disc [2] of 15.8 mm and a zone of inhibition at 100 µg/disc [9] of 16.5 mm. For the same compound, the zone of inhibition at 100 µg/disc [3] was 16.7 mm, the zone of inhibition at 100 µg/disc [10] was 16.4 mm and the zone of inhibition at 100 µg/disc [4] was 17.3 mm. The MIC [5] was 10 µg/mL (≈ 25 µM), the MIC [6] was 10 µg/mL (≈ 25 µM) and the MIC [11] was 15 µg/mL (≈ 37.5 µM). For the same compound, the MIC [7] was 15 µg/mL (≈ 37.5 µM), the MIC [12] was 15 µg/mL (≈ 37.5 µM) and the MIC [8] was 10 µg/mL (≈ 25 µM).
In the case of `CCOP(=O)(OCC)C(O)C1=C(N(C)C)C(=O)N(c2cccc(C(F)(F)F)c2)C1=O` (stereo unspecified), the zone of inhibition at 100 µg/disc [1] is reported as 15.4 mm, the zone of inhibition at 100 µg/disc [2] is reported as 15.7 mm and the zone of inhibition at 100 µg/disc [9] is reported as 15.2 mm. For the same compound, the zone of inhibition at 100 µg/disc [3] was 17.2 mm, the zone of inhibition at 100 µg/disc [10] was 16.6 mm and the zone of inhibition at 100 µg/disc [4] was 17.4 mm. The MIC [5] was 15 µg/mL (≈ 33.3 µM), the MIC [6] was 10 µg/mL (≈ 22.2 µM) and the MIC [11] was 20 µg/mL (≈ 44.4 µM). The MIC [7] was 10 µg/mL (≈ 22.2 µM), the MIC [12] was 15 µg/mL (≈ 33.3 µM) and the MIC [8] was 10 µg/mL (≈ 22.2 µM).
`CCOP(=O)(OCC)C(O)C1=C(N(C)C)C(=O)N(c2ccc(Cl)cc2)C1=O` (stereo unspecified) was tested, and the zone of inhibition at 100 µg/disc [2] was 13.4 mm, the zone of inhibition at 100 µg/disc [3] was 15.9 mm and the zone of inhibition at 100 µg/disc [10] was 15.8 mm. The MIC [6] was 25 µg/mL (≈ 60 µM), the MIC [7] was 25 µg/mL (≈ 60 µM) and the MIC [12] was 20 µg/mL (≈ 48 µM).
`CCOP(=O)(OCC)C(O)C1=C(N(C)C)C(=O)N(c2cccc(Cl)c2)C1=O` (stereo unspecified) was tested, and the zone of inhibition at 100 µg/disc [1] was 15.8 mm, the zone of inhibition at 100 µg/disc [2] was 13.5 mm and the zone of inhibition at 100 µg/disc [9] was 16.6 mm. It also gave a zone of inhibition at 100 µg/disc [3] of 17.1 mm, a zone of inhibition at 100 µg/disc [10] of 13.6 mm and a zone of inhibition at 100 µg/disc [4] of 16.2 mm. For the same compound, the MIC [5] was 10 µg/mL (≈ 24 µM), the MIC [6] was 20 µg/mL (≈ 48 µM) and the MIC [11] was 10 µg/mL (≈ 24 µM). For the same compound, the MIC [7] was 10 µg/mL (≈ 24 µM), the MIC [12] was 25 µg/mL (≈ 60 µM) and the MIC [8] was 20 µg/mL (≈ 48 µM).
Compound `CCOP(=O)(OCC)C(O)C1=C(N(C)C)C(=O)N(c2ccccc2Cl)C1=O` (stereo unspecified) has a zone of inhibition at 100 µg/disc [1] of 13.6 mm, a zone of inhibition at 100 µg/disc [2] of 15.4 mm and a zone of inhibition at 100 µg/disc [9] of 15.1 mm. For the same compound, the zone of inhibition at 100 µg/disc [3] was 16.2 mm, the zone of inhibition at 100 µg/disc [10] was 16.6 mm and the zone of inhibition at 100 µg/disc [4] was 16.8 mm. It also gave an MIC [5] of 20 µg/mL (≈ 48 µM), an MIC [6] of 15 µg/mL (≈ 36 µM) and an MIC [11] of 20 µg/mL (≈ 48 µM). The MIC [7] was 20 µg/mL (≈ 48 µM), the MIC [12] was 15 µg/mL (≈ 36 µM) and the MIC [8] was 15 µg/mL (≈ 36 µM).
`COC1=CC(=O)C[C@@H](C)[C@]12Oc1c(Cl)c(OC)cc(OC)c1C2=O` [GRISEOFULVIN] showed a zone of inhibition at 100 µg/disc [9] of 16.8 mm, a zone of inhibition at 100 µg/disc [3] of 17.3 mm and a zone of inhibition at 100 µg/disc [10] of 16.9 mm. It also gave a zone of inhibition at 100 µg/disc [4] of 17.6 mm, an MIC [11] of 5 µg/mL (≈ 14.2 µM) and an MIC [7] of 5 µg/mL (≈ 14.2 µM). For the same compound, the MIC [12] was 5 µg/mL (≈ 14.2 µM) and the MIC [8] was 5 µg/mL (≈ 14.2 µM).
Work on `CN[C@@H]1[C@H](O[C@H]2[C@H](O[C@H]3[C@H](O)[C@@H](O)[C@H](N=C(N)N)[C@@H](O)[C@@H]3N=C(N)N)O[C@@H](C)[C@]2(O)C=O)O[C@@H](CO)[C@H](O)[C@H]1O` [STREPTOMYCIN] yielded a zone of inhibition at 100 µg/disc [1] of 16.2 mm, a zone of inhibition at 100 µg/disc [2] of 16.4 mm and an MIC [5] of 5 µg/mL (≈ 8.6 µM). The MIC [6] was 5 µg/mL (≈ 8.6 µM).
